Drawing on ChEMBL document CHEMBL1139981, “Novel heterocyclic thyromimetics. Part 2” (Bioorg Med Chem Lett, 2007), this text covers EC50 and Activity for 12 compounds.

One assay has as its target T1, Thyroid hormone receptor (Homo sapiens, UniProt P10827+P10828).
T1 sequence (P10827 whole entry): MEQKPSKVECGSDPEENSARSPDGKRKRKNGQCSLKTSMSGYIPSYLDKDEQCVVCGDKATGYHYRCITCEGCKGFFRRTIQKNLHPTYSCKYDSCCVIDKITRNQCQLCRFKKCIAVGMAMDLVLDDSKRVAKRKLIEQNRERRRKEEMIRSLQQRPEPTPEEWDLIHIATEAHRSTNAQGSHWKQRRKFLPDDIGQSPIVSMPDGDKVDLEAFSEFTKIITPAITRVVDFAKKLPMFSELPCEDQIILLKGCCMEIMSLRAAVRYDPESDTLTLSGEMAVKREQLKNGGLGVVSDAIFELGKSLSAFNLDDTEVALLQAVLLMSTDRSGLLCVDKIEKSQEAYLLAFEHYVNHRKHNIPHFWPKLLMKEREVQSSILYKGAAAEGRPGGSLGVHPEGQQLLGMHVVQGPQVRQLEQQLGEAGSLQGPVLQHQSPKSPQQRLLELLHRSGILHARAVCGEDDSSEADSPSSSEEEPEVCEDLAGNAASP
T1 sequence (P10828 whole entry): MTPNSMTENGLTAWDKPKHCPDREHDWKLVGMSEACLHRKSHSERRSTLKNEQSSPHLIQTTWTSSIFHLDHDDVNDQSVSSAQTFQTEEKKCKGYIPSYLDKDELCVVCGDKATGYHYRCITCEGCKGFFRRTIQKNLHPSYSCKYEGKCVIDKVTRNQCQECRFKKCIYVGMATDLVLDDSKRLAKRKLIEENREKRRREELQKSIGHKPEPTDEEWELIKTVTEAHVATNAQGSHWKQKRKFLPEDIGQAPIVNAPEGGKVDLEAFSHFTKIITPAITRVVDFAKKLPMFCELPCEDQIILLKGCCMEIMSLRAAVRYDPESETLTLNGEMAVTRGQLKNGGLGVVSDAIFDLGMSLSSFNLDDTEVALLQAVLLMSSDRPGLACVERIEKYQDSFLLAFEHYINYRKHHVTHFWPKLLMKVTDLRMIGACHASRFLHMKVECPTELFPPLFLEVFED
In words: Agonist activity at THR in HepG2 cells by whole cell assay. In kind it is functional, cell-based.

Assay [1] relates to Mus musculus. In words: Increase in heart weight in C57BL/6J mouse at 0.1 mg/kg, po after 11 days. Format: functional. In short, it runs like this: (§1)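 C57BL/6J mice, 10-12 per group, dosed orally by gavage once daily for 11 days in solutol/ethanol/water 10:10:80. Doses were 0.1, 0.3 and 3.0 mg/kg, given as the ethyl ester. At study end, heart rate was measured by non-invasive tail cuff, then the animals were sacrificed and hearts weighed. Heart weight change is expressed versus control.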

Assay [2] relates to Mus musculus. In words: Increase in heart weight in C57BL/6J mouse at 0.3 mg/kg, po after 11 days. Format: functional. In short, it runs like this: as §1
In assay [3] the test system is Mus musculus. In words: Increase in heart weight in C57BL/6J mouse at 3.0 mg/kg, po after 11 days. In kind it is functional. The method, boiled down: as §1
Assay [4] relates to Mus musculus. In words: Reduction in serum cholesterol in NMIR mouse at 0.1 mg/kg, po after 7 days. Further details: scale not given: the % may be the effect or the level left. Format: functional. The method, boiled down:
(§2)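 At study end, blood was taken retro-orbitally. Serum cholesterol (and triglycerides) were measured enzymatically with commercial kits on an autoanalyzer. Reduction is expressed as percent versus the control group.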

Assay [5] concerns Mus musculus. In words: Reduction in serum cholesterol in NMIR mouse at 0.3 mg/ kg, po after 7 days. Format: functional. Also on record: scale not given: the % may be the effect or the level left. In short, it runs like this:
as §2

Assay [6] has as its system Mus musculus. In words: Reduction in serum cholesterol in NMIR mouse at 1.0 mg/ kg, po after 7 days. Further details: scale not given: the % may be the effect or the level left. Format: functional. In short, it runs like this:
as §2

Assay [7] has as its system Mus musculus. In words: Reduction in serum cholesterol in NMIR mouse at 3.0 mg/ kg, po after 7 days. Format: functional. Further details: scale not given: the % may be the effect or the level left. In short, it runs like this: as §2

Structures are written as SMILES.

Turning to `CC(C)c1cc(Oc2c(C(C)C)cc(CC3SC(=O)NC3=O)cc2C(C)C)ccc1O` (centres undefined), the EC50 (in general, the concentration that produces a half-maximal response) at Thyroid hormone receptor turned out to be 70 nM.

With `CC(C)c1cc(Oc2ccc3oc(C(=O)O)cc3c2)ccc1O`, the response on Thyroid hormone receptor was half-maximal at 1000 nM (EC50).

Compound `COc1ccc(Oc2c(Br)cc3oc(C(=O)O)cc3c2Br)cc1C(C)C` displayed an EC50 on Thyroid hormone receptor of 1000 nM.

With `O=C(O)c1cc2c(Br)c(Oc3ccc(O)c(C(=O)c4ccc(F)cc4)c3)c(Br)cc2o1`, the concentration giving a half-maximal response (EC50) at Thyroid hormone receptor was found to be 210 nM.

At Thyroid hormone receptor, `O=C(O)c1cc2c(Br)c(Oc3ccc(O)c(C(O)c4ccc(F)cc4)c3)c(Br)cc2o1` (centres undefined) came in with an EC50 of 22 nM.

`Cc1cc(CC2SC(=O)NC2=O)cc(C)c1Oc1ccc(O)c(C(C)C)c1` (centres undefined) registered an EC50 on Thyroid hormone receptor of 0.08 nM.

On Thyroid hormone receptor, `Cc1cc2oc(C(=O)O)cc2c(C)c1Oc1ccc(O)c(C(C)C)c1` returned an EC50 of 110 nM.

Compound `Cc1cc2c(c(C)c1Oc1ccc(O)c(C(C)C)c1)CC(CC(=O)O)O2` (centres undefined) registered an EC50 at Thyroid hormone receptor of 5.1 nM.

Take `Cc1cc2c(CC(=O)O)coc2c(C)c1Oc1ccc(O)c(C(C)C)c1`: the Activity with Mus musculus [1] amounted to 12%; with Mus musculus [2], 17%; with Mus musculus [3], 27%; with Mus musculus [4] it was 32%; with Mus musculus [5] it was 34%; in the assay on Mus musculus [6] it was 39%. The Activity in the assay with Mus musculus [7] amounted to 41%. At Thyroid hormone receptor, this compound registered an EC50 of 0.3 nM.

Consider `Cc1ccc(CC2CC(=O)NC(=O)S2)c(C)c1Oc1ccc(O)c(C(C)C)c1` (centres undefined), for which a half-maximal response on Thyroid hormone receptor (EC50) required 0.06 nM.

`Cc1cc2c(CC(=O)O)coc2c(C)c1Oc1ccc(O)cc1` returned an EC50 at Thyroid hormone receptor of 1000 nM.

At Thyroid hormone receptor, `CC(C)c1cc(Oc2c(Br)cc3oc(C(=O)O)cc3c2Br)ccc1O` came in with an EC50 of 7 nM.
